{"source": "ChEMBL document CHEMBL1123566", "about": "“Synthesis and cardiac electrophysiological activity of 2- and 3-[(substituted phenyl)alkyl]quinuclidines. Structure-activity relationships” (1987)", "key": {"Canis familiaris [1]": {"organism": "Canis familiaris", "experiment": "In vitro electrophysiological evaluation in canine cardiac ventricular muscle reported as % change for conduction time(CT) at 0.1-100 uM concentration range; Minimal (<IO%increase or a decrease in CT)", "type": "functional, Canis lupus familiaris, Muscle tissue"}, "Canis familiaris [2]": {"organism": "Canis familiaris", "experiment": "In vitro electrophysiological evaluation in canine cardiac ventricular muscle reported as maximum % change for conduction time(CT) at 0.1-100 uM concentration range", "type": "functional, Canis lupus familiaris, Muscle tissue", "summary_of_the_method": "(§1)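 Canine right ventricle and papillary muscle strips in oxygenated Tyrode's solution, fitted with stimulating and recording electrodes. The extra-stimulus conduction-interval method was adapted for in vitro use. FRP and CT were read from a conduction-interval curve before and after various compound concentrations, and expressed as percent change from control. Compounds were taken from 10 mM deionized-water stock into Tyrode's. Each strip was used once as its own control.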"}, "Canis familiaris [3]": {"organism": "Canis familiaris", "experiment": "In vitro electrophysiological evaluation in canine cardiac Purkinje fibres reported as percent change Vmax concentration range of 0.1-100 uM", "type": "functional", "conditions": "Canis lupus familiaris; Purkinje fiber", "summary_of_the_method": "(§2)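 Canine cardiac Purkinje fibres, intracellular microelectrode recording, paced at a basic cycle length of 1 s. APD95 and Vmax read simultaneously. Compound: 10 mM stock in deionized water, diluted into Tyrode's solution, tested over the stated concentration range. Each fibre used once as its own control. Result is % change from control, given at 10 µM or as the maximum with its concentration. M = <10% decrease or an increase in Vmax.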"}, "Canis familiaris [4]": {"organism": "Canis familiaris", "experiment": "In vitro electrophysiological activity in canine cardiac Purkinje fibres given as maximum % change for action potential duration at 0.1-100 uM concentration", "type": "functional, Canis lupus familiaris, Purkinje fiber", "summary_of_the_method": "(§3)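 Canine cardiac Purkinje fibres, intracellular recording at 1 s basic cycle length, over cumulative concentration ranges. Compound 10 mM stock in deionized water diluted into Tyrode's. Each fibre used once as its own control. Value is the maximum % change from control in APD at 95% repolarization, with the concentration where it occurred; both values given if a biphasic response (>20% reversal) occurred.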"}, "Canis familiaris [5]": {"organism": "Canis familiaris", "experiment": "In vitro electrophysiological evaluation in canine cardiac ventricular muscle reported as maximum % change for conduction time(CT) at 0.1-30 uM concentration range", "type": "functional, Canis lupus familiaris, Muscle tissue", "summary_of_the_method": "as §1"}, "Canis familiaris [6]": {"organism": "Canis familiaris", "experiment": "In vitro electrophysiological evaluation in canine cardiac ventricular muscle reported as % change for conduction time(CT) at 0.1-30 uM concentration range; Minimal (<IO%increase or a decrease in CT)", "type": "functional, Canis lupus familiaris, Muscle tissue"}, "Canis familiaris [7]": {"organism": "Canis familiaris", "experiment": "In vitro electrophysiological activity in canine cardiac Purkinje fibres given as maximum % change for action potential duration at 10 uM concentration", "type": "functional, Canis lupus familiaris, Purkinje fiber", "summary_of_the_method": "as §3"}, "Canis familiaris [8]": {"organism": "Canis familiaris", "experiment": "In vitro electrophysiological evaluation in canine cardiac ventricular muscle reported as maximum % change for conduction time(CT) at 0.1-30 uM concentration range; Minimal (<IO%increase or a decrease in CT)", "type": "functional, Canis lupus familiaris, Muscle tissue", "summary_of_the_method": "as §1"}, "Canis familiaris [9]": {"organism": "Canis familiaris", "experiment": "In vitro electrophysiological evaluation in canine cardiac ventricular muscle reported as % change for the functional refractory period (FRP) concentration range of 0.1-100 uM", "set-up": "species or system Canis lupus familiaris, Muscle tissue", "summary_of_the_method": "as §1"}, "Canis familiaris [10]": {"organism": "Canis familiaris", "experiment": "(§4) In vitro electrophysiological evaluation in canine cardiac Purkinje fibres reported as % change for action potential duration at 0.1-100 uM concentration range", "type": "functional, Canis lupus familiaris, Purkinje fiber", "summary_of_the_method": "as §2"}, "Canis familiaris [11]": {"organism": "Canis familiaris", "experiment": "In vitro electrophysiological evaluation in canine cardiac ventricular muscle reported as % change for the functional refractory period (FRP) concentration range of 0.1-30 uM", "set-up": "species or system Canis lupus familiaris, Muscle tissue", "summary_of_the_method": "as §1"}, "Canis familiaris [12]": {"organism": "Canis familiaris", "experiment": "In vitro electrophysiological evaluation in canine cardiac ventricular muscle reported as maximum % change for functional refractory period (FRP) at 0.1-100 uM concentration range", "set-up": "species or system Canis lupus familiaris, Muscle tissue"}, "Canis familiaris [13]": {"organism": "Canis familiaris", "experiment": "In vitro electrophysiological evaluation in canine cardiac Purkinje fibres reported as percent change Vmax concentration range of 0.1-100 uM; Minimal (<IO%increase or a decrease in CT)", "type": "functional", "conditions": "Canis lupus familiaris; Purkinje fiber", "summary_of_the_method": "as §2"}, "Canis familiaris [14]": {"organism": "Canis familiaris", "experiment": "as §4", "type": "functional, Canis lupus familiaris, Purkinje fiber", "summary_of_the_method": "as §2", "remark": "listed apart in the source"}, "Canis familiaris [15]": {"organism": "Canis familiaris", "experiment": "In vitro electrophysiological activity in canine cardiac Purkinje fibres given as maximum % change for action potential duration at 100 uM concentration", "type": "functional, Canis lupus familiaris, Purkinje fiber", "summary_of_the_method": "as §3"}, "Canis familiaris [16]": {"organism": "Canis familiaris", "experiment": "In vitro electrophysiological evaluation in canine cardiac ventricular muscle reported as maximum % change for functional refractory period (FRP) at 0.1-30 uM concentration range", "set-up": "species or system Canis lupus familiaris, Muscle tissue", "summary_of_the_method": "as §1"}}, "note": "“And” between values parts separate entries of the source, which are not always exact repeats. Equal entries are not always repeated."}
{"smiles": "CCCCCCC[N+]12CCC(CC1)C(=O)C2CCCc1ccc(Cl)cc1.O=P([O-])(O)O", "note": "(stereo unspecified)", "values": [{"measurement": "CT", "setting": "Canis familiaris [1]", "result": "<10", "unit": "%"}, {"measurement": "CT", "setting": "Canis familiaris [2]", "result": 31, "unit": "%"}, {"measurement": "Vmax", "setting": "Canis familiaris [3]", "result": "-18% and -15%"}, {"measurement": "APD95", "setting": "Canis familiaris [4]", "result": 9, "unit": "%"}, {"measurement": "CT", "setting": "Canis familiaris [5]", "result": 17, "unit": "%"}, {"measurement": "CT", "setting": "Canis familiaris [6]", "result": "<10", "unit": "%"}, {"measurement": "APD95", "setting": "Canis familiaris [7]", "result": "38% and 69% and 35%"}, {"measurement": "CT", "setting": "Canis familiaris [8]", "result": "<10", "unit": "%"}, {"measurement": "FRP", "setting": "Canis familiaris [9]", "result": 5, "unit": "%"}, {"measurement": "APD95", "setting": "Canis familiaris [10]", "result": "38% and 69% and 35%"}, {"measurement": "FRP", "setting": "Canis familiaris [11]", "result": "26% and 22%"}, {"measurement": "FRP", "setting": "Canis familiaris [12]", "result": 10, "unit": "%"}, {"measurement": "Vmax", "setting": "Canis familiaris [13]", "result": "< 10", "unit": "%"}, {"measurement": "APD95", "setting": "Canis familiaris [14]", "result": 9, "unit": "%"}, {"measurement": "APD95", "setting": "Canis familiaris [15]", "result": "13% and 12% and 9%"}, {"measurement": "FRP", "setting": "Canis familiaris [16]", "result": "29% and 27%"}]}
